A selection: hits, their analogues and other compounds. The true share with any hit is near 2.9%.
iPSC survival up – hiPSC single-cell survival enhancement; ATPlite luminescence; 100% = ROCK inhibitor wells, 0% = DMSO; survival enhancement, % at 20 µM; hit rate 0.044% among 360,000; AID 602274; in the data active = survival enhancement above about 18%;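 note: cells exposed to compounds for 16 hours before the ATP read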
T cruzi inh – blocks replication of Trypanosoma cruzi. inhibition, % (test concentration not listed). hit rate 1.4% among 300,000. T. cruzi beta-gal in NIH3T3, luminescence, 90 h;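 active = mean inhibition across valid replicates above about 55%, limit read from the data; inconclusive = mean below that limit but half or more replicates reach it; inactive = mean below it, under half of replicates reach it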;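 note: signal also drops with host cell toxicity which is not excluded here; 0% = plate median of DMSO wells and 100% = zero luminescence signal; higher percent means less beta-gal luminescence so fewer parasites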
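Read-out: Parasite load inhibition, % | Test system: Mouse NIH/3T3 fibroblasts infected with β-gal-expressing T. cruzi Tulahuen C4 | Amount: 5,000 cells/well | Medium: DMEM, 2% fetal bovine serum | Signal: GalScreen β-gal luminescence, detergent lysis, 60 min | Timing: 3 h attach, ≥90 h co-culture | Also added: Tulahuen C4 trypomastigotes, 5000/well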
H9c2 TAG inh – triacylglycerol accumulation inhibition; hit rate 0.66% among 230,000; AID 651582; inhibition, % at 12.5 µM; H9c2 cells, Nile Red lipid (TAG) fluorescence; cells loaded with 200 µM oleic acid;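 active = pattern-corrected inhibition of lipid staining of at least 50% with the nuclear-stain viability signal not falling by more than 50%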;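 note: 0% = DMSO wells and 100% = triacsin C control wells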
PG9 binder – PG9 antibody binding by small molecule; TR-FRET gp120-PG9 antibody binding; inhibition, % at 6.7 µM; hit rate 0.43% among 360,000; AID 624416; in the data active = inhibition above about 8.5%
NR1D1 modulator – modulators of human Rev-erb alpha DNA binding | Rev-erbα–FITC-DNA binding, fluorescence polarization, 90 min | activity, % at 10 µM | hit rate 0.79% among 370,000 | P20393;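 active = activity above about 14%, limit read from the data; passing the limit was not always enough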;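 note: 0% = DMSO wells with 35 nM protein and 100% = DMSO wells with 750 nM protein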
Target sequence (P20393 whole entry, looked up): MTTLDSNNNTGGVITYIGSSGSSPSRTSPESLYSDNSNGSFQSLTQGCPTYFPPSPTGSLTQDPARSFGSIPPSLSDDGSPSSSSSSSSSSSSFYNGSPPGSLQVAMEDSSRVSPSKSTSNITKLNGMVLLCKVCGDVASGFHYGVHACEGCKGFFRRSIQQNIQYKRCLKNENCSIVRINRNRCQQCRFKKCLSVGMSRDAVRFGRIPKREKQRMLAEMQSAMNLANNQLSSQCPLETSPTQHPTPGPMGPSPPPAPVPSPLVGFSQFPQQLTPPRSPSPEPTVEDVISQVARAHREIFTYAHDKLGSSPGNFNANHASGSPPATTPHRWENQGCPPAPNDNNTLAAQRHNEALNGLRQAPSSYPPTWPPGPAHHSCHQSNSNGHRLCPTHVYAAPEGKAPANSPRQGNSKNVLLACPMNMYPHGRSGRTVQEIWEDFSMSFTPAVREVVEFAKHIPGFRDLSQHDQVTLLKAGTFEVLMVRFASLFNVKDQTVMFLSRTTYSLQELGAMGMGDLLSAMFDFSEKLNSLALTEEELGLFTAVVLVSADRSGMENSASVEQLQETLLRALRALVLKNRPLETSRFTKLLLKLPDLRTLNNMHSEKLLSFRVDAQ
beta cell repl – inducers of beta-cell replication in MIN6 cells; AID 2380; MIN6 cells proliferation, ATPlite luminescence, 48 h; cells starved in 0.2% serum; 100% = growth in 10% serum; hit rate 0.29% among 330,000; proliferation, % at 10 µM;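 active = compounds whose signal lies at least 3.5 SD above the mean of all wells on their plate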;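 note: 0% = DMSO-treated cells in low-serum medium and 100% = 10% serum control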
* hit, by the source's call; u = inconclusive; x = no result given.

SMILES	iPSC survival up	T cruzi inh	H9c2 TAG inh	PG9 binder	NR1D1 modulator	beta cell repl
CN1C(=O)C(O)(CC(=O)c2ccccn2)c2cc(Br)ccc21 (centres undefined)	-3	-15	53*	4	2	-5
CC1(C)CC2CC(C)(CN2S(=O)(=O)c2ccc(C(=O)Nc3ccc(Cl)c(S(=O)(=O)N4CCOCC4)c3)cc2)C1 (centres undefined)	-3	63*	x	0	3	-2
C/C(=N\OC(=O)c1c(-c2c(F)cccc2Cl)noc1C)c1nccs1	0	-7	8	-1	-3	-2
Oc1c(CN2CCOCC2)cc(COCc2ccccc2)c2cccnc12	10	62*	x	-2	5	x
COc1ccc(C(=O)/C=C/C(=O)N(CC(=O)NC2CCCCC2)Cc2ccccc2OC)c(O)c1	-4	89*	57	0	-3	x
O=C(CS(=O)(=O)Cc1ccccc1)Nc1ccc2c(c1)OCO2	0	-20	6	-2	1	-1
Cc1ccc(N(C(=O)CCC(=O)Nc2cc(C)on2)C(C(=O)NC2CCCC2)c2ccncc2)cc1 (centres undefined)	0	-7	7	-1	-3	-5
COc1ccc(CN(C)C(C)C(=O)Nc2ccc([N+](=O)[O-])cc2Cl)cc1OC (centres undefined)	0	10	1	-3	0	0
NC(=S)Nc1cccc2[nH]ncc12	0	-3	5	-5	1	2
CCCCOC(=O)C(C#N)c1nc2ccccc2nc1N1CCOCC1 (centres undefined)	1	24	11	-1	-1	-3
CC(=O)NCCNc1nc2c(-c3cccc(C)c3)nnn2c2ccccc12	0	-10	x	4	1	3
CNS(=O)(=O)c1cc(C(=O)NCc2ccco2)ccc1Cl	0	-9	4	0	-4	-2
CCc1sc(C(=O)NC2CCN(C)CC2)cc1Br	-2	62*	x	-2	-2	2
Cc1ccc(Nc2cc(C)c3c(O)cccc3n2)cc1C	0	66*	5	2	0	-5
CNc1nc(NN)nc(Nc2ccccc2)n1	-1	-1	-4	-2	7	-2
CC(C)=CCc1cc2c(=O)c3c(O)c4c(cc3oc2c(O)c1O)OC(C)C4(C)C (centres undefined)	x	67*	x	x	x	-6
COc1ccc(CN2CCN(C(=O)C3CCC(CNS(=O)(=O)c4ccccc4)CC3)CC2)c(OC)c1OC (centres undefined)	0	58*	-17	0	-2	-2
CCCN1CCCc2cc(CN)ccc21	-2	89*	x	-5	5	-5
O=C(Cn1c(=S)[nH]c2ccccc21)c1ccccc1	0	-12	x	0	2	0
COc1ccc(C)cc1S(=O)(=O)N(C)CC(N)=O	0	-15	-10	-2	-3	3
CN(C)CCOc1ccc(-c2c(-c3ccccc3)sc3ccccc23)cc1	-7	x	58*	-4	5	-6
Cc1cc(N2CCN(C)CC2)ccc1NC(=O)c1ccc(-c2ccc(Cl)cc2)o1	0	59*	15	1	3	-7
N#Cc1cccc(NC(=O)CSc2ccccc2)c1	4	5	x	1	-5	2
O=c1c2ccccc2ncn1CCOCCOc1ccc([N+](=O)[O-])cc1	0	0	-14	0	-2	-2
COc1cccc2cc(C(=O)N3C(C)CCCC3C)c(=O)oc12 (centres undefined)	-2	3	x	0	-7	-1
SMILES	iPSC survival up	T cruzi inh	H9c2 TAG inh	PG9 binder	NR1D1 modulator	beta cell repl
O=C(C1=C[C@H](c2ccc(Br)cc2)C[C@H](OCCCCO)O1)N1CCN(Cc2ccccc2)CC1	4	56*	-11	0	1	-3
CCN(CC)CCNc1ccc(C)c2sc3ccc(O)cc3c(=O)c12	-4	x	59*	-7	8	x
COC(=O)C1=CN(C(C)c2ccccc2)C=C(C(=O)OC)C1c1cc(OC)c(OC)c(OC)c1 (centres undefined)	-1	35	x	1	4	-6
OCCCn1c(C2CCCN2c2nc(-c3ccc(F)cc3)cs2)nc2cc(Cl)c(N3CCCCC3)cc21 (centres undefined)	5	-17	49	-1	0	-8
Cc1cc(NC(=O)c2cc(-c3cccnc3)nc3c(C)c(C)ccc23)no1	3	31	19	1	-3	0
CSc1ccccc1NC(=O)c1cc(-c2cccnc2)nc2ccc(Br)cc12	0	69*	81	4	-12	-6
C=CCN(CC=C)C(=S)NC(=O)c1ccc(-c2ccccc2)cc1	0	55*	x	-3	-5	-4
N#C/C(=N\Nc1ccc([N+](=O)[O-])cc1)C(=N)N1CCOCC1	1	1	11	-3	2	-2
COc1ccc(NC(=O)C2C(=O)N(C)C3(C)CC2c2ccccc2O3)cc1 (centres undefined)	-1	-6	-6	1	-1	2
c1ccc(CNc2nc(-c3ccccn3)nc3ccccc23)cc1	0	19	x	-1	3	-5
COc1ccc(CNC(=O)c2ccc(-c3cnn(C)c3)c3ccoc23)cc1OC	0	x	12	2	-7	x
Cc1cc(C)nc(Nc2cccc(C(F)(F)F)c2)n1	-1	11	6	0	0	-2
C[C@H](CO)N1C[C@H](C)[C@@H](CN(C)Cc2ccccc2)Oc2c(NS(=O)(=O)c3ccccc3)cccc2C1=O	-1	x	x	-2	-4	-2
Cc1onc(-c2c(F)cccc2Cl)c1C(=O)O/N=C(\N)c1ccc([N+](=O)[O-])o1	0	60*	29	0	-4	-6
Cc1ccc(OCCn2cnc3cc([N+](=O)[O-])ccc3c2=O)cc1	0	72*	-8	-1	-7	-3
CC1(CCc2ccccc2)NC(=O)N(Cc2cc([N+](=O)[O-])cc3c2OCOC3)C1=O (centres undefined)	2	12	-4	-1	-3	-4
CCOCCCNC(=O)c1cn2c3c(ccc(Cl)c3c1=O)OC(C)C2 (centres undefined)	1	-12	x	2	1	-3
COc1ccc(Nc2nc(Cl)nc(NCCO)n2)cc1	-2	-9	x	0	5	-3
O=C(c1ccccc1)c1ccc(OCCCN2CCCC2)cc1	1	55*	x	-1	0	0
O=C(COC(=O)C12CC3CC(CC(C3)C1)C2)NC12CC3CC(CC(C3)C1)C2	-2	-4	-7	0	-2	-2
Fc1ccc(COc2ccccc2CNCc2ccncc2)cc1	2	56*	x	-1	-2	0

Compound activity as filed in PubChem.
